Sampled rows, rich in hits. Any-hit rate of the full collection: about 2.5%.
Rin1-Abl PPI inh: human Rin1-Abl interaction inhibition; P00519+Q13671; TR-FRET Rin1/Abl binding, biochemical; inhibition, % at 7.35 µM; 0.4% of 360,000 active; AID 588664; in the data active means inhibition above about 5%, passing the limit was not always enough
ABHD5-PLIN5 inh: ABHD5-PLIN5 protein interaction inhibition; Q00G26+Q8WTS1; Split G. princeps luciferase complementation, luminescence, 4 h; inhibition, % at 4 µM; 0.78% of 360,000 active; AID 602281;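 active means inhibition above the mean inhibition across every tested compound plus 3 SD, cut at about 22% in these data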;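 further: 0% = DMSO only wells and the 100% control is not disclosed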
MBD2 DNA inh: MBD2-methylated oligo binding inhibition; TR-FRET, MBD2 binding to methylated oligonucleotide; 0.31% of 370,000 active; AID 686964; Q9UBB5; inhibition, % at 4.4 µM; in the data active means inhibition above about 13%
Arr AP2 block: inhibitors of human beta-arrestin and AP2 interaction | AID 504490 | inhibition, % at 10 µM | 0.31% of 340,000 active | FITC-arrestin peptide / GST-AP2 beads, flow cytometry; AP2 beta2 appendage carries R879A mutation;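 active means inhibition above a set limit, near 3 SD of compounds lacking own fluorescence, cut at about 54% in these data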;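 further: plate controls were DMSO wells for no effect and 5 µM unlabelled arrestin peptide for full effect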
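Material – GST-tagged AP2 beta2-adaptin appendage (R879A) on 4 µm glutathione beads · Probe or stimulus – fluorescein-tagged arrestin peptide at 50 nM final · Timing – 12 min plus 1 h, RT · Detection – bead flow cytometry, FITC channel · Read-out basis – inhibition as reduced fluorescein signal on beads, percent · Medium – PBS plus Tween 20 (0.05%) and BSA (0.1%)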
Beta2AR agonist: human beta-2 adrenergic receptor agonism by FAP | P07550 | response, % (concentration not given with the values) | AID 504454 | 0.43% of 340,000 active | Am2.2-beta2AR cells, FAP receptor internalization, flow cytometry;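 active means response above a set limit, near 3 SD of response in nonfluorescent compounds, cut at about 42% in these data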
UHRF1 binding: human UHRF1 methylated DNA binding inhibitors; inhibition, % at 4.4 µM; 0.75% of 370,000 active; UHRF1 binding to methylated oligo, TR-FRET; in the data active means inhibition above about 21%;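 further: UHRF1 SRA domain binding a hemimethylated CpG hairpin DNA probe; 0% = median of test compound wells and 100% = reference inhibitor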
Beta2AR ag CP1: human beta-2 adrenergic receptor agonism, cherry pick | shares compounds with Beta2AR agonist | Am2.2-beta2AR cells, FAP surface receptor, flow cytometry; active compounds read low | percent response (surface receptor), % at 10 µM | 25% of 1,100 active | AID 540358;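 active means surface receptor percent response at or below 58%, roughly 3 SD from nonfluorescent compounds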
FAP fluor counter: counter-screen for beta-2AR agonists: fluorescence in Am2.2 cells | calls only at 10 µM | AID 588765 | FAP fluorogen flow cytometry, fluorescence counterscreen; active compounds read low | shares compounds with Beta2AR agonist | 1,100 tested, under 10 active;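 active means percent response below a set limit in fluorescence channel 1 and below 50% in channel 8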
Arr AP2 CP1: human beta-arrestin and AP2 interaction inhibition, cherry pick. shares compounds with Arr AP2 block. GST-AP2 beads, FITC arrestin peptide binding, flow cytometry; GST-fused beta2-adaptin appendage, R879A mutant. inhibition, % at 10 µM. 2% of 1,300 active. AID 504908;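 active means inhibition above a set limit, roughly 3 SD of non-fluorescent compound noise, cut at about 38% in these data; inactive means inhibition at or below that limit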;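 further: loss of bead fluorescence from 50 nM FITC arrestin peptide bound to appendage; 0% = negative control wells and 100% = excess unlabelled arrestin peptide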
GST-FITC bead: GST-GSH bead binding interference, counter-screen | shares compounds with Arr AP2 block | GST-fluorescein binding to GSH beads, fluorescence | inhibition, % at 10 µM | 2% of 1,300 active;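 active means inhibition above 50%, about 3 SD of the inhibition seen with non-fluorescent compounds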;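 further: fluorescein maleimide labelled GST captured on 4 micron glutathione beads; higher means more loss of bead fluorescence from quenching or blocked binding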
Rin1 Abl conf: confirmation of inhibitors of human Rin1-Abl interaction | TR-FRET Rin1-Abl binding, purified proteins | 49% of 1,300 active | shares compounds with Rin1-Abl PPI inh | AID 602124 | inhibition, % at 7.35 µM
GFP quench: quenches GFP fluorescence, counter-screen for Rin1-Abl inhibitors | 8.5% of 1,300 active | inhibition, % at 6.75 µM | inhibitors/quenchers counterscreen | shares compounds with Rin1-Abl PPI inh;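 further: ABL1-eGFP fusion protein alone without its partner RIN1-SBP; 0% = protein with vehicle and 100% = wells lacking protein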
ABHD5-PLIN5 conf: confirmation of human ABHD5-PLIN5 interaction inhibitors; shares compounds with ABHD5-PLIN5 inh; biochemical ABHD5-PLIN5 interaction, luminescence; inhibition, % at 4 µM; 67% of 2,200 active; AID 651612; in the data active means inhibition above about 23%;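 further: 0% = DMSO vehicle wells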
HNF4 counter: counter-screen for ABHD5-PLIN5 inhibitors: HNF4 split-luciferase. shares compounds with ABHD5-PLIN5 inh. HNF4 dimerization, luminescence, biochemical. inhibition, % at 4 µM. 77% of 2,200 active. AID 651674;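 active means mean inhibition across replicate wells exceeding the computed hit threshold, cut at about 13% in these data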;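 further: light from luciferase halves that rejoin when HNF4 fusion proteins dimerize; 0% = DMSO only wells and the 100% control is not given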
An asterisk follows results filed as active; i = inactive; x = no result shown; + = active, no number. Unless noted, no stated cut-off is given here; in the data, active means inhibition above about 6.5%; inactive means the rest.

SMILES	Rin1-Abl PPI inh	ABHD5-PLIN5 inh	MBD2 DNA inh	Arr AP2 block	Beta2AR agonist	UHRF1 binding	Beta2AR ag CP1	FAP fluor counter	others
CCOc1c(Cl)cc(CNC(C)C(O)c2ccccc2)cc1OC (stereo not given)	0	-3	1	2	7	2	107	i
COC(=O)C1=C(c2ccc(OCc3ccccc3)cc2)C[C@@H]2CC[C@H]1N2C(=O)NCc1ccc(OC)c(OC)c1	3	4	-5	3	1	0	103	i
CC(NCc1cccc(Cl)c1Cl)C(O)c1ccccc1 (stereo not given)	-1	6	3	-4	-12	-3	109	i
COc1ccc(CNCCc2c(C)[nH]c3ccc(OC(F)(F)F)cc23)c(OC)c1	2	13	-3	-7	43*	2	81	i
COc1ccc(C(O)CNC(C)C)c(F)c1OC (stereo not given)	-1	9	12	13	-13	0	116	i
CC(NCc1ccc(Cl)cc1Cl)C(O)c1ccccc1 (stereo not given)	-2	0	1	3	-4	4	117	i
CC(=O)N1Cc2cnnn2-c2ccccc2C1(C)C#N (stereo not given)	0	-5	0	6	-5	3	x	x
COc1ccc(C(O)C(C)NC(C)C(O)c2ccc(OC)cc2)cc1 (stereo not given)	-1	4	1	-2	-1	1	123	i
CCCC(=O)c1c(O)[nH]c(=O)[nH]c1=O	-4	-1	-2	-4	6	-4	x	x
COC(=O)C(C)NC(=S)N1CC2C[C@@H](C1)Cn1c2cccc1=O (stereo not given in full)	0	3	-3	2	-2	-1	x	x
COc1cc(OC)c(OC)cc1CNC(C)C(O)c1ccccc1 (stereo not given)	-1	3	3	-8	6	-1	118	i
COc1ccccc1-n1c(CNCC2CCCO2)nc2ccccc2c1=O (stereo not given)	-2	11	0	60*	-1	2	x	x	Arr AP2 CP1=-1;GST-FITC bead=-7
COC(=O)C1(C(=O)O)Cc2cc([N+](=O)[O-])ccc2N2CCCC21 (stereo not given)	-1	1	-16	34	-2	-3	x	x
CC(CCc1ccccc1)NC(C)C(O)c1ccc(O)cc1 (stereo not given)	0	-2	3	3	4	-1	109	i
O=C(c1cc(Cl)cc(Cl)c1)N1Cc2ccccc2-n2nncc2C1	0	-4	8	x	x	19	x	x
CC(Cc1ccc(O)cc1)NCC(O)c1ccc(O)c(O)c1 (stereo not given)	14*	-4	-7	x	x	0	9.6*	i	Rin1 Abl conf=9.3*;GFP quench=4
O=C(Cc1ccccc1)NC(Cc1ccc(Cl)cc1)C(=O)O (stereo not given)	-1	4	-2	26	-3	4	x	x
c1ccc2[nH]c(CCN3CCCCC3)nc2c1	-2	4	2	x	x	1	x	x
CC(NCc1ccc(Cl)cc1)C(O)c1ccccc1 (stereo not given)	5	7	0	-3	-5	-2	102	i
CC(C)NC(=O)c1ccc(N2CC3CC(C2)c2cccc(=O)n2C3)c([N+](=O)[O-])c1 (stereo not given)	-5	-2	0	17	-4	1	x	x
NCCc1ccc(OCc2ccccc2)c(OCc2ccccc2)c1	-2	28*	0	15	43*	1	100	i	ABHD5-PLIN5 conf=14;HNF4 counter=7
CCOP(=S)(OCC)Oc1nc(Cl)c(Cl)cc1Cl	0	-5	3	-11	-4	-1	x	x
COC(=O)C1=C(c2cc3ccccc3s2)C[C@@H]2CC[C@H]1N2C(=O)NCc1ccc(C(F)(F)F)cc1	-1	-13	0	-6	74*	-3	89	i
CCOC(=O)[C@]12Cc3c(cc(OC)c(OC)c3OC)[C@H]1N(C(C)C)C(=O)c1cc(OC)ccc12	x	20	-2	x	x	-3	x	x
Cc1ccc(N2C(=O)NC(=O)/C(=C/c3cnn(-c4ccc(C)cc4)c3)C2=O)cc1	1	7	-7	1	23	0	x	x
SMILES	Rin1-Abl PPI inh	ABHD5-PLIN5 inh	MBD2 DNA inh	Arr AP2 block	Beta2AR agonist	UHRF1 binding	Beta2AR ag CP1	FAP fluor counter	others
CCCCC(CC)CNCC(O)c1ccccc1 (stereo not given)	0	5	2	12	-11	1	x	x
O=C(c1ccc(Cl)cc1)C1CCCN(Cc2ccc3c(c2)OCCO3)C1 (stereo not given)	3	0	-4	-10	-5	-1	x	x
CCC[C@H](N[C@@H](CCC)[C@H](O)c1ccccc1)[C@H](O)c1ccccc1	1	2	4	6	-6	-1	112	i
COc1ccc(C[C@H]2NC[C@H](O)[C@H]2OC(C)=O)cc1	0	-1	2	8	94*	12	28*	+
COC(=O)[C@]12OC[C@]34C([C@@H](O)[C@@H]1O)[C@]1(C)CC(=O)C(O)=C(C)[C@@H]1C[C@H]3OC(=O)[C@H](O)[C@@H]24 (stereo not given in full)	4	7	2	21	42*	9	64	i
COC(=O)C1C(c2ccc(Cl)cc2)CC2CCC1N2C (stereo not given)	x	x	-3	x	x	0	x	x
O=C(NC1CONC1=O)OCC(Cl)(Cl)Cl (stereo not given)	1	-1	6	x	4	5	x	x

Screens: PubChem, several laboratories
